Cneo AK release: Cryptococcus neoformans lysis via adenylate kinase release; lysis activity, % at 15 µM; 0.2% of 360,000 active; C. neoformans lysis, adenylate kinase release luminescence, 4 h; normalised: neutral wells 0, clomiphene wells 100;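 active = mean lysis activity across replicates of at least 80%, whatever share of replicates individually reach that level; inactive = mean lysis activity below 80%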
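Material: C. neoformans cells | Amount: Yeast cell density of 5 × 10^6 cells/mL | Medium: Fresh YPD growth medium | Dosing: Single dose | Times: Static 4 h at 37 °C with compound, 1 h detection | Detection: AK luminescence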
XiGFP reactiv: X-chromosome reactivation activator | XiGFP mouse fibroblasts, % GFP-positive cells imaging, 3 d; cells co-treated with 5-aza-dC sensitizer; scaled so ellipticine positive control = 100% | activation, % at 7.58 µM | 0.055% of 360,000 active;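 active = mean normalized replicate activation at least 10% and every replicate at or above 10%; inconclusive = only one of the two criteria met; inactive = mean below 10% and not all replicates reach 10%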;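 note: 0% = median of on-plate neutral control wells and 100% = ellipticine 6 µM median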
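Assay system – SV40-immortalized XiGFP fibroblast cells, line 68-5-11 · Buffer or medium – DMEM supplemented with 5-aza-dC as sensitizing agent · Dosing – one concentration, pinned · Benchmarks – positive control ellipticine, 6 µM final · Times – 3 days compound exposure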
CFTR F508del cor: correctors of CFTR F508del function in bronchial epithelial cells; AID 720511; 0.36% of 350,000 active; activity (quench increase), % at 7.58 µM; CFBE cells, YFP halide quenching; stimulated with forskolin plus potentiator P3; % fluorescence drop versus neutral controls;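 active = mean added fluorescence quench of at least 8% versus neutral control, with both replicates also reaching 8%; inconclusive = only one of the mean or replicate conditions met; inactive = mean below 8% and not both replicates reaching 8%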;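 note: cells transiently co-express mutant CFTR-F508del with the halide-sensitive YFP; corrector assay measuring rescue of mutant channel to the surface after 24 h compound exposure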
FN deposition inh: fibronectin deposition inhibition | AH1F fibroblasts, Alexa488-fibronectin deposition fluorescence, overnight | inhibition, % at 12.6 µM | 0.086% of 350,000 active | AID 743247;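 active = mean inhibition across replicates of 30% or more, regardless of how many single replicates reach that level; inconclusive = mean under 30% yet at least half of replicates reach 30%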;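 note: positive control wells lacked labelled fibronectin entirely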
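Material – AH1F fibroblast monolayer, labelled fibronectin deposition · Reagent – labelled fibronectin 24 nM · Timing – 1 h adhesion, overnight exposure · Measured by – fluorescence at 485 nm excitation, 525 nm emission · Read-out – inhibition of fibronectin deposition signal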
PGC1a acetyl inh: lowers PGC1a acetylation signal in U2OS cells. AID 651687. 0.17% of 350,000 active. inhibition, % at 15.6 µM. AlphaScreen anti-acetyl-lysine; with virally co-expressed GCN5 acetyltransferase;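 active = every replicate shows inhibition of at least 40%; inconclusive = mean inhibition at least 40% but some replicate below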;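 note: 0% = neutral control wells and 100% = positive control wells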
DENV2 CPE: DENV2-induced cell death inhibition | CPE inhibition, % at 9.99 µM | 1.7% of 350,000 active | DENV2-infected cells, cytopathic effect rescue, plate reader | AID 651640; in the data active = CPE inhibition above about 20%, passing the limit was not always enough; inconclusive = no clear call, values can overlap the other calls; tested in BHK-21 cells;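 note: 0% = median of neutral control wells and 100% = median of positive control wells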
* marks the source's active call; other numbers are inactive results; u = inconclusive; x = not tested or not shown; ! = a repeat was not active. Hits are enriched below; roughly 1.9% of the tested compounds scored in any of these assays.

SMILES	Cneo AK release	XiGFP reactiv	CFTR F508del cor	FN deposition inh	PGC1a acetyl inh	DENV2 CPE
COc1cccc(CN(C)C[C@H]2OCc3ccccc3-c3c(n(C)c4ccccc34)C(=O)N([C@@H](C)CO)C[C@H]2C)c1	x	-1	4	0	-33	-41
C[C@@H]1CCCCO[C@H](CN(C)Cc2ccc3c(c2)OCO3)[C@H](C)CN([C@@H](C)CO)C(=O)c2cc(NS(=O)(=O)c3ccc(F)cc3)ccc2O1	32	0	4	-10	-5	u
O=C(C1CCCCC1)N1CC(=O)N2[C@@H](CO)[C@H](c3ccc(C#CCc4ccccc4)cc3)[C@@H]2C1	x	0	-1	x	-9	-1
CC(C)NC(=O)N[C@H]1CC[C@H](CCNS(=O)(=O)c2ccc(Cl)cc2)O[C@@H]1CO	3	0	-1	x	-4	-1
COc1ccc(C#Cc2ccc([C@@H]3[C@H]4CN(C(=O)c5ccncc5)CC(=O)N4[C@H]3CO)cc2)cc1	x	0	-2	x	2	0
COC(=O)C1=C(C)NC(=O)CC1c1ccc(C(=O)OC)cc1 (stereo not drawn)	-17	x	x	x	18	x
CC1CN(S(=O)(=O)c2cccc(C(=O)Nc3cc(Cl)ccc3N3CCOCC3)c2)CC(C)O1 (stereo not drawn)	0	-1	20*	2	6	1
COc1ccccc1NS(=O)(=O)c1cc(N=N/C(C(=O)Nc2ccc(Cl)cc2)=C(/C)O)ccc1C	0	-1	11*	-3	-2	6
Cc1noc(C)c1NC(=O)N(C)C[C@@H]1OCCCC[C@H](C)Oc2ccc(NS(=O)(=O)c3ccc(F)cc3)cc2C(=O)N([C@H](C)CO)C[C@@H]1C	-1	0	-3	13	x	-1
O=C(N[C@H](C(=O)N1CCC[C@H]1C(=O)NC1CCCC1)c1ccccc1)c1ccccc1	x	0	-1	-6	x	-2
C[C@@H]1CN([C@@H](C)CO)C(=O)c2cccc(NS(=O)(=O)c3cccs3)c2O[C@@H]1CN(C)S(=O)(=O)c1ccccc1	1	-1	0	-8	3	2
Cc1noc(C)c1S(=O)(=O)Nc1ccc2c(c1)C(=O)N([C@@H](C)CO)C[C@H](C)[C@H](CN(C)Cc1ccncc1)O2	-3	0	2	x	5	16
CC(=NNC(=S)N1CCCCC1)c1cccc(C)n1	x	1	12*	1	x	0
CN(C)C(=O)c1cccc(-c2ccccc2[C@H]2[C@@H](C#N)N(C(=O)C3CCCCC3)[C@@H]2CO)c1	x	0	0	1	-7	2
COc1ccc(S(=O)(=O)Cc2ccc(C(=O)NC3CC3)o2)cc1	5	0	0	6	6	24*
C[C@H](CO)N1C[C@H](C)[C@H](CN(C)Cc2ccncc2)Oc2ncc(C#Cc3ccccn3)cc2C1=O	0	0	2	7	6	-2
CCN(CC)S(=O)(=O)c1ccc2c(c1)nc(CCC(=O)OCC(=O)Nc1c(F)cccc1F)n2C	x	0	-2	-5	x	45*
C[C@H]1CN([C@@H](C)CO)C(=O)c2cc(NS(=O)(=O)c3ccccc3)ccc2O[C@H]1CN(C)S(=O)(=O)c1ccc(F)cc1	x	0	-2	x	-6	x
Nc1[nH]c(C(=O)c2ccc(Br)cc2)c(-c2ccc(F)cc2)c1C(=O)NCCc1c[nH]c2ccccc12	x	1	1	1	x	26*
CO[C@@H]1CN(C)C(=O)c2cc(NS(=O)(=O)c3cccc(C)c3)ccc2OC[C@H](C)NC[C@@H]1C	0	0	-1	6	-7	-6
CCOc1ccc(N(CC)C(=O)COc2cc(=O)n(C)c3ccccc23)cc1	1	0	8.8*	11	-9	4
CN(CC(=O)Nc1cccc(F)c1)C(=O)CNS(=O)(=O)c1ccc(N(C)C)c([N+](=O)[O-])c1	x	0	1	2	x	89*
C[C@H]1CN([C@@H](C)CO)C(=O)CCCn2cc(nn2)CO[C@H]1CN(C)S(=O)(=O)c1ccc2c(c1)OCCCO2	3	0	1	-6	5	31*
C[C@H]1CCCCO[C@@H](CN(C)C(=O)C2CCCCC2)[C@@H](C)CN([C@@H](C)CO)C(=O)c2cc(NC(=O)c3ccncc3)ccc2O1	-2	2	0	x	3	u
O=C1OC(N2C(=O)CC[C@H]2C(=O)NCC2CCCO2)c2ccccc21 (stereo partly drawn)	-5	x	1	x	-1	28*
SMILES	Cneo AK release	XiGFP reactiv	CFTR F508del cor	FN deposition inh	PGC1a acetyl inh	DENV2 CPE
Cc1noc(C)c1NC(=O)N(C)C[C@@H]1OCCCC[C@H](C)Oc2ccc(NC(=O)NC3CCCCC3)cc2C(=O)N([C@@H](C)CO)C[C@@H]1C	0	0	-2	2	6	23*
COc1cccc(S(=O)(=O)Nc2ccc3c(c2)OC[C@@H](C)N(C(=O)Cc2cccnc2)C[C@@H](C)[C@@H](OC)CN(C)C3=O)c1	x	0	-3	1	6	x
CSc1nsc(SC)c1NC(=O)Nc1ccccc1C	x	0	0	7	103*	x
Cc1ccc(S(=O)(=O)N[C@H]2C=C[C@@H](CC(=O)N3CCc4ccccc4C3)O[C@@H]2CO)cc1	4	0	1	x	-1	-8
Cc1noc(C)c1NC(=O)Nc1ccc2c(c1)C(=O)N([C@@H](C)CO)C[C@@H](C)[C@@H](CN(C)Cc1ccc(Cl)c(Cl)c1)OCCCC[C@@H](C)O2	1	0	2	x	14	30*
Cc1noc(C)c1NC(=O)N(C)C[C@@H]1Oc2ccc(NS(=O)(=O)c3cccs3)cc2C(=O)N([C@H](C)CO)C[C@@H]1C	-3	0	1	x	11	2
Cc1noc(C)c1NC(=O)N(C)C[C@@H]1Oc2ccc(NC(=O)NC3CCCCC3)cc2C(=O)N([C@@H](C)CO)C[C@@H]1C	1	-1	-1	-1	6	34*
O=C(Nc1nc(-c2ccco2)c(-c2ccco2)s1)c1ccc(F)cc1F	-3	0	0	-1	-2	68*
COc1ccc(S(=O)(=O)Nc2ccc3c(c2)C(=O)N([C@H](C)CO)C[C@H](C)[C@H](CN(C)S(C)(=O)=O)OCCCC[C@@H](C)O3)cc1	0	0	-1	x	9	20*
CN1[C@@H]2c3ccc(-c4ccncc4)c(=O)n3C[C@H]1[C@H](CO)[C@H]2C(=O)N1CCC(Cc2ccccc2)CC1	-4	0	x	1	x	25*
Cc1ccc(NC(=O)c2cc(C(=O)Nc3ccc(C)cc3)n(C)n2)cc1	x	1	-1	-3	x	42*
C[C@H]1CCCCO[C@H](CN(C)Cc2ccncc2)[C@@H](C)CN([C@@H](C)CO)C(=O)c2cc(NC(=O)CCCN(C)C)ccc2O1	98*	-1	3	x	6	10
Cc1c(C(=O)NCc2cccnc2)oc2ccc(S(=O)(=O)N3CC(C)CC(C)C3)cc12 (stereo not drawn)	-4	0	0	15	-8	21*
O=C(N/N=C/c1ccccc1O)c1ccc2c(c1)OCO2	-5	0	5	3	11	0
Cc1ccc(S(=O)(=O)N2CCCCC2)cc1C(=O)N1CCCC1	2	0	-1	-5	x	-3
COc1ccc(C#Cc2cnc3c(c2)C(=O)N([C@@H](C)CO)C[C@@H](C)[C@@H](CN(C)C(=O)CC2CC2)O3)cc1	1	-1	2	-2	-6	-5

High-throughput results as filed in PubChem BioAssay.
